GPR7 antag – GPR7 receptor antagonists, primary screen, cell-based, fluorescence, single concentration; Neuropeptides B/W receptor type 1 (Homo sapiens), P48145; hit rate 1.1% among 290,000; inhibition, % at 4.4 µM; GPR7-expressing cells, fluorescence antagonist assay; in the data active = inhibition above about 16%, passing the limit was not always enough;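 also: cells stimulated with the agonist NPW; 0% = agonist with vehicle and 100% = vehicle without agonist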
Target sequence (P48145 whole entry, looked up): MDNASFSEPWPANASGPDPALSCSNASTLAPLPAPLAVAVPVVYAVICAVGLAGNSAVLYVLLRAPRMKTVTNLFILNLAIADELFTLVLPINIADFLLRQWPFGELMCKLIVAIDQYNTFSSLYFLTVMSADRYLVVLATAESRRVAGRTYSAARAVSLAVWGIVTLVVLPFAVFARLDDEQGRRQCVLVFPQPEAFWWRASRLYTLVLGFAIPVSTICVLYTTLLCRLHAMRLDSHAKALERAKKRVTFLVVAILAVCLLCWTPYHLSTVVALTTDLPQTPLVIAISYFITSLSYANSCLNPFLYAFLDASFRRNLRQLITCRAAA
TRPML3 ag – human TRPML3 channel agonists, primary screen, cell-based, HEK293 TRPML3-YFP, Fluo-8 calcium fluorescence, 3 µM | Mucolipin-3 (Homo sapiens), Q8TDD5 | 100% = the carbachol control signal | activation, % at 3 µM | hit rate 0.29% among 220,000 | AID 1448, 2008;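 active = activation above its plate's cutoff, the mean activation of the plate's test wells plus 3 SD, cut at about 12% in these data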;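 also: 0% = DMSO only wells and 100% = carbachol wells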
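system = HEK293 cells stably carrying human TRPML3-YFP | doses = one concentration, 3 µM nominal, 0.3% DMSO | timing = dye loading 1 h 37 °C then 30 min ambient, 125 s read | detection = Fluo-8 calcium dye fluorescence, ex 470-495, em 515-575 nm | benchmarks = high control carbachol 87 µM, low control DMSO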
CRFR2-BP ag – agonists of CRF-BP/CRF-R2 complex, primary screen, cell-based, HEK293, calcium dye fluorescence, uHTS | calcium dye fluorescence (FLIPR); percent of saturating CRF peptide response | hit rate 0.46% among 350,000 | activation, % at 13.2 µM;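 active = activation of at least 50%, plus an integration ratio under a set limit after plate pattern correction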;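 also: plate controls were neutral control wells without compound for no effect and CRF at EC100 for full effect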
CRFR2-BP antag – antagonists of CRF-BP/CRF-R2 complex, primary screen, cell-based, HEK293, calcium dye fluorescence, uHTS | CRF-induced calcium fluorescence | inhibition, % at 11.8 µM | hit rate 0.59% among 350,000 | AID 588475, 2011;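 active = inhibition of the ligand-induced calcium signal above about 50% at the single tested concentration, limit read from the data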
zfTRPN1 agonist – zebrafish TRPN1 channel agonists, primary screen, cell-based, HEK293, calcium fluorescence; transient receptor potential cation channel N1 (TRPN1/NompC), Danio rerio; HEK293 zebrafish TRPN1-YFP, Fluo-8 calcium fluorescence; 100% = response to 87 µM carbachol; activation, % at 3 µM; hit rate 0.18% among 220,000; AID 1424, 2008;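 active = activation above its plate's cutoff, the mean activation of test wells on that plate plus 3 SD, cut at about 19% in these data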;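 also: 0% = DMSO alone and 100% = 87 µM carbachol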
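Assay system: Zebrafish TRPN1-YFP in HEK293 cells | Incubation: Dye loading 1 h at 37 °C, then 30 min room temperature | Measured by: Kinetic Fluo-8 fluorescence, ex 470-495, em 515-575 nm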
* marks the source's active call; other numbers are inactive results; . = no result given. This is a sample that favours compounds with a hit; in the whole collection about 2% have one here.

SMILES	GPR7 antag	TRPML3 ag	CRFR2-BP ag	CRFR2-BP antag	zfTRPN1 agonist
CCOC(=O)c1c(C)[nH]c(C)c1C(=O)COC(=O)/C=C/c1ccc(Cl)cc1	2.5	0.1	-1.9	128.9*	0.0
O=C(COC(=O)C1CCN(S(=O)(=O)c2ccc3c(c2)OCCO3)CC1)NC1CCS(=O)(=O)C1 (configuration not stated)	.	.	0.7	114.7*	.
O=C(NCC1CC1)c1cccc2c1C(=O)c1ccc(N3CCCC3)cc1S2(=O)=O	.	.	23.3	-5.9	.
COc1cccc(CNC(=O)c2ccc(OCC(=O)N3CCOCC3)c(OC)c2)c1	.	.	0.2	-0.8	.
COC(=O)[C@@H](NC(=O)N1CCN(C(=O)C2COc3ccccc3O2)CC1)C(C)C (some centres not stated)	-6.8	.	-0.2	-15.1	.
N#Cc1c(C(F)(F)F)cc(-c2ccc(Cl)cc2)[nH]c1=O	-11.6	0.5	-0.8	62.6*	3.1
COc1ccc(OC)c(C2=C/C(=C/c3ccccn3)C(=O)O2)c1	-9.6	1.5	76.5*	-58.8	2.0
COc1ccc(/C=c2\s/c(=C/C(=O)c3ccc(C)cc3)[nH]c2=O)c(OC)c1	2.2	1.7	123.5*	-192.2	2.2
O=C(COC(=O)/C=C/c1ccc(C(F)(F)F)cc1)NCC1CCCCC1	.	.	0.2	-9.1	.
O=C(CN1CCc2ccccc2C1)Nc1ccccc1C(=O)NC1CC1	.	.	0.7	-15.3	.
CC1(C)C[C@@H]2C[C@@](C)(CN2C(=O)c2ccccc2)C1	-13.3	1.1	0.5	-6.0	0.5
O=C(c1ccco1)N1N=C(c2cccs2)CC1c1ccccc1O (configuration not stated)	2.0	.	-9.4	92.6*	.
CCOC(=O)c1c(NC(=O)Cc2ccccc2)sc2c1CC(C)(C)NC2(C)C	2.6	.	-0.3	-36.8	.
CC(C)(C)c1ccc(NC(=O)Nc2ccc(F)cc2)cc1	23.6*	8.6	18.6	-11.3	18.1
CN1C[C@@H]2[C@@H]3C(=O)N(C)C(=O)[C@@H]3[C@](C)(C1=O)N2C(=O)c1ccc(Br)cc1	.	.	-0.5	-2.0	.
Cc1ccc(S(=O)(=O)N(CCC(=O)N2CCOCC2)c2ccccc2)cc1	.	.	0.7	4.7	.
Cc1ccc(C2C(C#N)=C(N)SC(N)=C2C#N)c(C)c1	-11.1	2.1	133.0*	-89.2	5.6
COc1ccc(-c2cn(-c3ccc(OC)cc3)c3[n+]2-c2ccccc2CC3)cc1	24.4*	0.7	-4.5	18.2	0.2
COc1ccc(CNC(=O)C(C)Sc2ccc(S(=O)(=O)N3CCOCC3)cn2)cc1 (configuration not stated)	.	.	-0.2	-4.5	.
COC(=O)c1cc(C(=O)NNC(=O)c2ccc3c(c2)OCO3)cc([N+](=O)[O-])c1	.	.	-2.0	2.4	.
O=C(CN(c1cccc(C(F)(F)F)c1)S(=O)(=O)c1ccc(Cl)c([N+](=O)[O-])c1)NCc1ccccc1Cl	14.2	0.4	-2.6	23.3	-1.5
COc1ccc(Nc2nccc3c2ncn3C)cc1	.	.	0.6	13.6	.
Nc1ccc2c(c1)Cc1cc([N+](=O)[O-])ccc1-2	13.8	15.5*	110.9*	-116.5	13.4
Cc1cc(C)n(C(=O)CNC(=O)c2ccccc2Br)n1	-11.9	.	-1.3	97.3*	.
O=S(=O)(NC(=S)NC1CCCCC1)c1ccc(Br)cc1	-20.4	0.3	-0.3	56.3*	1.1
SMILES	GPR7 antag	TRPML3 ag	CRFR2-BP ag	CRFR2-BP antag	zfTRPN1 agonist
CC(=O)C1=C(C)NC(=S)NC1c1cc([N+](=O)[O-])ccc1O (configuration not stated)	-12.4	-0.3	-2.7	100.2*	0.7
COc1ccc(C2C(C(=O)c3cccs3)=C(O)C(=O)N2c2nncs2)cc1 (configuration not stated)	-8.9	1.1	265.5*	-303.1	1.0
Cc1ccc(C(=O)NCCn2cc(SCC(=O)Nc3nnc(C)s3)c3ccccc32)cc1	19.3*	0.4	1.1	-12.9	1.6
O=c1[nH]c(=O)n(-c2ccccc2)c2c1C(C(F)(F)F)(C(F)(F)F)N=C(CCC1CCCCC1)N2	7.6	0.7	109.5*	-53.5	-0.2
COc1ccc(N2CCN(CCC(O)c3ccc4ccccc4c3)CC2)cc1 (configuration not stated)	6.2	.	-4.0	-6.4	.
C[C@@H]1CCCCO[C@@H](CN(C)Cc2ccccc2)[C@@H](C)CN([C@H](C)CO)C(=O)c2cc(N(C)C)ccc2O1	.	.	-0.5	-6.8	.
S=C(NCCN1CCCCC1)Nc1ccccc1	-4.5	0.6	-1.1	6.8	-0.3
CC12CCC(/C(=C/NNc3ccc([N+](=O)[O-])cc3[N+](=O)[O-])C1=O)C2(C)C (configuration not stated)	.	.	2.9	-9.8	.
Cc1ccc([C@H]2C[C@@H](n3cc(COC(=O)c4ccccc4)nn3)[C@H](O)CN2C(=O)c2cccs2)cc1	.	.	-0.3	-6.8	.
CCn1nc([N+](=O)[O-])c(C(C#N)c2nc3cc(C(F)(F)F)ccc3s2)c(Cl)c1=O (configuration not stated)	-8.0	-0.7	28.5	68.2*	-1.6
CC(C)C1/C(=N/O)CC(c2ccccc2)NC1c1ccccc1 (configuration not stated)	20.9*	-1.0	-0.2	13.6	-3.1
COc1ccc(OC)c(-c2oc3ccccc3c(=O)c2O)c1	1.1	-0.7	1.3	-8.8	-0.9
CC(O)CN(CC(C)O)c1ccc2c(c1)Cc1cc([N+](=O)[O-])ccc1-2 (configuration not stated)	.	.	196.8*	-187.2	.
CN(Cc1ccccc1)C(=O)c1cc2ccccc2o1	1.4	-1.0	-1.0	-1.6	-1.2
COc1cccc(NC(=O)COC(=O)Cc2ccccc2[N+](=O)[O-])c1	2.8	0.2	-2.2	-4.2	0.0
CC1CCCN(S(=O)(=O)c2ccc3c(c2)OCCO3)C1 (configuration not stated)	.	.	-2.2	6.9	.
CC1CCN(c2ccc3c(c2)S(=O)(=O)c2cccc(C(=O)NC[C@@H]4CCCO4)c2C3=O)CC1	.	.	20.9	-3.8	.
CCCCCN(C(=O)CCC(=O)OCc1ccc(Cl)cc1Cl)c1c(N)n(CCCC)c(=O)[nH]c1=O	.	.	0.6	9.5	.
O=C(COc1ccccc1Cl)N1CCc2ccccc2C1	-0.1	.	-0.3	-7.2	.
CCOc1ccc(NC(=O)CSc2ccc3nnc(-c4cccnc4)n3n2)cc1	-8.5	.	0.6	125.0*	.
CCOC(=O)c1c(-c2ccccc2)csc1NC(=O)/C(C#N)=C\c1ccc(O)c(OC)c1	.	.	132.5*	-51.4	.
O=C(O)c1ccccc1-c1ccc(/C=C/c2cc(C(F)(F)F)[nH]c(=O)n2)o1	4.9	28.1*	169.5*	-79.5	81.2*
CN1/C(=C\C=C(C#N)C#N)C(C)(C)c2ccccc21	-3.9	0.4	84.1*	-81.3	1.6
Brc1cccc(C2CC(c3ccccc3)n3nnnc3N2)c1 (configuration not stated)	-0.1	0.2	-3.6	54.8*	1.1
CCc1nnc(NC(=S)Nc2ccccc2)s1	-8.6	0.4	-2.0	56.9*	-0.1
